ChEMBL document CHEMBL2440072, “Identification, biological characterization and pharmacophoric analysis of a new potent and selective NK1 receptor antagonist clinical candidate” (Bioorg Med Chem, 2013)
Blank lines part the entries; values can stand above or below the compound they belong to.

Assays:
[1] = Oral bioavailability in dog at 1 mg/kg; format: ADME, organism-based, Canis lupus familiaris; details: in vivo
How it was run: (§1)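 Rat and dog pharmacokinetics derived from plasma concentrations after 0.5 mg/kg i.v. and 1 mg/kg oral dosing.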

[2] = Volume of distribution at steady state in rat at 0.5 mg/kg, iv and 1 mg/kg, po; format: ADME, organism-based; details: in vivo, read-out: Vdss; how it was run: as §1
[3] = Plasma clearance in rat at 0.5 mg/kg, iv and 1 mg/kg, po; format: ADME, organism-based; how it was run: as §1
Substance-P receptor [4] = target: T1, Substance-P receptor (Homo sapiens, UniProt P25103); test: Antagonist activity at NK1 receptor (unknown origin)
Substance-P receptor [5] = target: T1, Substance-P receptor; test: Displacement of [3H]SP from human recombinant NK1 receptor expressed in CHO cells after 40 mins by scintillation counting analysis; format: cell-based
How it was run: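 Membranes from hNK1-CHO cells (8 µg protein) with [3H]-SP 0.5 nM in HEPES pH 7.4, 3 mM MnCl2, 0.02% BSA. Compound 1 pM–1 µM final, 40 min at room temperature. Nonspecific binding with 1 µM SP. Filtration through PEI-soaked GF/B filters, scintillation counting. IC50 fitted with slope fixed at unity, converted to Ki by Cheng-Prusoff; duplicates.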

Meriones unguiculatus [6] = test: Inhibition of GR73632-induced tapping behavior in po dosed Mongolian gerbil foot tapping model administered 1 to 24 hrs prior to GR73632 challenge; format: functional, organism-based
How it was run: (§2)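 Male gerbils (50–70 g) dosed orally (10 ml/kg) in 0.5% methocel with 5% DMSO, 1, 4, 8 or 24 h before icv GR73632 (3 pmol/5 µl) given under brief isoflurane. Hind foot tapping timed for 3 min; ≥7 animals per treatment.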

[7] = target: Sigma non-opioid intracellular receptor 1 (Homo sapiens, UniProt Q99720); test: Inhibition of sigma1 receptor (unknown origin)
Substance-P receptor [8] = target: Substance-P receptor (Meriones unguiculatus, UniProt Q5DUB1); test: Displacement of [3H]GR205171 from Mongolian gerbil brain NK1 receptor after 60 mins by scintillation counting analysis
How it was run: (§3)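 Brain membranes used: gerbil cortex/striatum (0.055 mg protein) or marmoset striatum (0.080 mg). Radioligand [3H]-GR205171 0.2 nM, compound 1 pM–1 µM final, in HEPES pH 7.4, MnCl2, BSA plus protease inhibitors. Incubation 60 min at room temperature; nonspecific binding with 1 µM GR205171. Filtration on GF/C, scintillation counting; LIGAND fit, duplicates.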

[9] = Ratio of drug uptake in brain to plasma in rat at 1 mg/kg, iv after 5 mins; format: ADME, organism-based; design: dose 1 mg/kg, route intravenous; details: read-out: BPR
How it was run: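 Rat brain and plasma levels measured 5 min after 1 mg/kg i.v. dose; brain/plasma ratio calculated.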

Substance-P receptor [10] = target: T1, Substance-P receptor; details: CHO
Meriones unguiculatus [11] = test: Ex vivo NK1 receptor occupancy in Mongolian gerbil striatum assessed as inhibition of [3H]-GR205171 binding at 0.1 mg/kg, po by autoradiography; format: functional
How it was run: (§4)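 Gerbils dosed orally (0.1–1 mg/kg) 1 h before, killed after social interaction testing. Unwashed 12 µm coronal sections incubated 10 min with 0.3 nM [3H]-GR205171; nonspecific binding with 100 nM GR205171. Imaging-plate exposure 10 days. Occupancy = 100% minus specific binding ratio treated/vehicle in striatum; 3 animals per group.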

Meriones unguiculatus [12] = test: Inhibition of GR73632-induced tapping behavior in po dosed Mongolian gerbil foot tapping model administered 1 hr prior to GR73632 challenge; format: functional; details: read-out: ID50 (the source's name); how it was run: as §2
[13] = Oral bioavailability in rat at 1 mg/kg; format: ADME, organism-based; details: in vivo; how it was run: as §1
Meriones unguiculatus [14] = test: Inhibition of GR73632-induced tapping behavior in po dosed Mongolian gerbil foot tapping model administered 24 hrs prior to GR73632 challenge; format: functional; details: read-out: ID50 (the source's name); how it was run: as §2
Meriones unguiculatus [15] = test: Ex vivo NK1 receptor occupancy in Mongolian gerbil striatum assessed as inhibition of [3H]-GR205171 binding at 0.3 mg/kg, po by autoradiography; format: functional; how it was run: as §4
Callithrix jacchus [16] = test: Anxiolytic activity in marmoset human threat test model assessed as reduction in number of postures at 10 mg/kg, po preincubated for 1 hr followed by compound wash out for 3 days relative to vehicle-treated control; format: functional; design: scale not given: the % may be the effect or the level left
How it was run: (§5)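 Marmosets, both sexes, >2 years, 300–500 g, preselected for ≥10 postures in 2 min. Oral dosing 0.3–10 mg/kg (1 ml/kg) in 0.5% methocel with 1% DMSO, 1 h before a human-observer threat test. Blind random crossover, ≥3 day washout, 4–7 animals. Postures counted; paired t-test against matched vehicle.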

Meriones unguiculatus [17] = test: Antidepressant activity in po dosed Mongolian gerbil assessed as increase in social interaction time after 1 hr; format: functional, organism-based
Meriones unguiculatus [18] = test: Antidepressant activity in Mongolian gerbil assessed as increase in social interaction time at 1 mg/kg, po after 1 hr (reference value: 21.2 +/- 2.9 secs); format: functional
[19] = Half life in rat at 0.5 mg/kg, iv and 1 mg/kg, po; format: ADME, organism-based; details: in vivo; how it was run: as §1
[20] = Ratio of drug uptake in brain to plasma in Mongolian gerbil at 1 mg/kg, po; format: ADME, organism-based, Meriones unguiculatus; design: dose 1 mg/kg, route oral
How it was run: (§6)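 Gerbils given 1 mg/kg orally; total brain concentration and brain/plasma ratio determined.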

[21] = Drug uptake in Mongolian gerbil brain at 1 mg/kg, po; format: ADME, organism-based, Meriones unguiculatus; design: dose 1 mg/kg, route oral; details: in vivo; how it was run: as §6
Meriones unguiculatus [22] = test: Ex vivo NK1 receptor occupancy in Mongolian gerbil striatum assessed as inhibition of [3H]-GR205171 binding at 1 mg/kg, po by autoradiography; format: functional; how it was run: as §4
[23] = Volume of distribution at steady state in dog at 0.5 mg/kg, iv and 1 mg/kg, po; format: ADME, organism-based, Canis lupus familiaris; details: in vivo, read-out: Vdss; how it was run: as §1
Meriones unguiculatus [24] = test: Antidepressant activity in Mongolian gerbil assessed as increase in social interaction time at 0.3 mg/kg, po after 1 hr (reference value: 21.2 +/- 2.9 secs); format: functional
Meriones unguiculatus [25] = test: Inhibition of GR73632-induced tapping behavior in po dosed Mongolian gerbil foot tapping model administered 4 hrs prior to GR73632 challenge; format: functional; details: read-out: ID50 (the source's name); how it was run: as §2
Meriones unguiculatus [26] = test: Toxicity in Mongolian gerbil assessed as locomotor activity at 0.1 to 1 mg/kg, po after 1 hr; format: organism-based; design: dose 0.1-1 mg/kg, route oral; details: in vivo
[27] = Inhibition of sodium channel site2 (unknown origin); design: species or system Homo sapiens
[28] = Plasma clearance in dog at 0.5 mg/kg, iv and 1 mg/kg, po; format: ADME, organism-based, Canis lupus familiaris; how it was run: as §1
Callithrix jacchus [29] = test: Anxiolytic activity in marmoset human threat test model assessed as reduction in number of postures at 3 mg/kg, po preincubated for 1 hr followed by compound wash out for 3 days relative to vehicle-treated control; format: functional; design: scale not given: the % may be the effect or the level left; how it was run: as §5
[30] = target: Platelet-activating factor receptor (Homo sapiens, UniProt P25105); test: Inhibition of platelet activating factor receptor (unknown origin)
[31] = Displacement of [3H]GR205171 from marmoset cerebral striatum NK1 receptor after 60 mins by scintillation counting analysis; design: species or system Callithrix jacchus; how it was run: as §3
Callithrix jacchus [32] = test: Anxiolytic activity in marmoset human threat test model assessed as reduction in number of postures at 1 mg/kg, po preincubated for 1 hr followed by compound wash out for 3 days relative to vehicle-treated control; format: functional; design: scale not given: the % may be the effect or the level left; how it was run: as §5
Meriones unguiculatus [33] = test: Inhibition of GR73632-induced tapping behavior in sc dosed Mongolian gerbil foot tapping model administered 1 hr prior to GR73632 challenge; format: functional; details: read-out: ID50
Meriones unguiculatus [34] = test: Inhibition of GR73632-induced tapping behavior in po dosed Mongolian gerbil foot tapping model administered 8 hrs prior to GR73632 challenge; format: functional; details: read-out: ID50 (the source's name); how it was run: as §2
[35] = Half life in dog at 0.5 mg/kg, iv and 1 mg/kg, po; format: ADME, organism-based, Canis lupus familiaris; details: in vivo; how it was run: as §1
[36] = Inhibition of sigma2 receptor (unknown origin); design: species or system Homo sapiens
Callithrix jacchus [37] = test: Anxiolytic activity in po dosed marmoset human threat test model assessed as reduction in number of postures preincubated for 1 hr followed by compound wash out for 3 days; format: functional, organism-based; how it was run: as §5
Meriones unguiculatus [38] = test: Antidepressant activity in Mongolian gerbil assessed as increase in social interaction time at 0.1 mg/kg, po after 1 hr (reference value: 21.2 +/- 2.9 secs); format: functional
Callithrix jacchus [39] = test: Anxiolytic activity in marmoset human threat test model assessed as reduction in number of postures at 0.3 mg/kg, po preincubated for 1 hr followed by compound wash out for 3 days relative to vehicle-treated control; format: functional; design: scale not given: the % may be the effect or the level left; how it was run: as §5

T1 sequence (P25103 whole entry): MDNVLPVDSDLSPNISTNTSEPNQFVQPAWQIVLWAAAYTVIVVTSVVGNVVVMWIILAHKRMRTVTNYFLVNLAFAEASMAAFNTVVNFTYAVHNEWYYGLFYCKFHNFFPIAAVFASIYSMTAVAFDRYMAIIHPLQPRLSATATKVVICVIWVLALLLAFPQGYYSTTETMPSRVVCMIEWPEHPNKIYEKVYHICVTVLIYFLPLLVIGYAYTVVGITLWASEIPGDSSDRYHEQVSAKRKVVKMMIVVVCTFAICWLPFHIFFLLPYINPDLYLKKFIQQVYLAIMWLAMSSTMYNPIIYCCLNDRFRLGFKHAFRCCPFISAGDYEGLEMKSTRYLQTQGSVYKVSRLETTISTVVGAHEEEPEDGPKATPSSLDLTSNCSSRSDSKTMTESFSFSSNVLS
Sequence of Sigma non-opioid intracellular receptor 1 (Q99720 whole entry): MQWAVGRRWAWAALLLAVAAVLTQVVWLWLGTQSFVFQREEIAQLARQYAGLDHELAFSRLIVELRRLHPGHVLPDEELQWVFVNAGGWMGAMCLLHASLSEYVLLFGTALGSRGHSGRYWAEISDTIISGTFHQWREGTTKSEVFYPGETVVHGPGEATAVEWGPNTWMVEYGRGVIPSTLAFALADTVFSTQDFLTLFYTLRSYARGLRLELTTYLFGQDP
Sequence of Platelet-activating factor receptor (P25105 whole entry): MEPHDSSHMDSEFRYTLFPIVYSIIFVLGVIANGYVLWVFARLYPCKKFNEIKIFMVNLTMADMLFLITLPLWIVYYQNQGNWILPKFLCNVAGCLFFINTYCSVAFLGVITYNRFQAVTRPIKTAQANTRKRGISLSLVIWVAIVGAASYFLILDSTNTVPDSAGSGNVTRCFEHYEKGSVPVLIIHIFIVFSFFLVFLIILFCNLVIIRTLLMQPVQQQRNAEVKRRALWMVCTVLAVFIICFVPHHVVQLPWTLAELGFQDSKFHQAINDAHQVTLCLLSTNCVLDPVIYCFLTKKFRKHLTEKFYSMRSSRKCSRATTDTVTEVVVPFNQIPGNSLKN
Sequence of Substance-P receptor (Meriones unguiculatus, UniProt Q5DUB1) (Q5DUB1 whole entry): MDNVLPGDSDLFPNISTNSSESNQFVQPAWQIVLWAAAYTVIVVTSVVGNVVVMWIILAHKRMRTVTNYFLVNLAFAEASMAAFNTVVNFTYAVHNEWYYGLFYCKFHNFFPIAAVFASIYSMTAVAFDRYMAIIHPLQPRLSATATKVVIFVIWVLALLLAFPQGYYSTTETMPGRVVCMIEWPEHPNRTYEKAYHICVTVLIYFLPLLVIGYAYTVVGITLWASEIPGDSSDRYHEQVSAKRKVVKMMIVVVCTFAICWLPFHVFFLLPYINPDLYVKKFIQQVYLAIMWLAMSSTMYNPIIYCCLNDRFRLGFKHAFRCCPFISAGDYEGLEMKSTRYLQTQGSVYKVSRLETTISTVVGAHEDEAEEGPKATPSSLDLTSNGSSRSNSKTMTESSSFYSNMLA

bioavailability [1]: 34% | Vd [2]: 3.2 L/kg | clearance [3]: 37 mL/min/kg
SMILES: CC(=O)N1CCN([C@H]2CCN(C(=O)N(C)[C@H](C)c3cc(C(F)(F)F)cc(C(F)(F)F)c3)[C@@H](c3ccc(F)cc3C)C2)CC1 [CASOPITANT]

IC50 (Substance-P receptor [4]): 0.61 nM
SMILES: COc1ccccc1CN1CN2CCCC1C2c1ccccc1 (configuration not stated)

Ki (Substance-P receptor [5]): 0.2 nM
SMILES: Cc1cc(F)ccc1[C@H]1C[C@@H](N2CCN3C(=O)CC[C@@H]3C2)CCN1C(=O)N(C)[C@H](C)c1cc(C(F)(F)F)cc(C(F)(F)F)c1

Ki (Substance-P receptor [5]): 0.138 nM
SMILES: Cc1cc(F)ccc1[C@H]1C[C@H](N2CCN3C(=O)CC[C@@H]3C2)CCN1C(=O)N(C)[C@H](C)c1cc(C(F)(F)F)cc(C(F)(F)F)c1

Ki [7]: 940 nM | Ki (Substance-P receptor [8]): 0.0316 nM | Kp at 5 min [9]: 1.2 | pKb (Substance-P receptor [10]): 10.3 | bioavailability [13]: 17% | half-life [19]: 2.3 h | Kp [20]: 1.2 | Drug uptake [21]: 91 ng/g | Ki (Substance-P receptor [5]): 0.0631 nM | Vd [23]: 2 L/kg | bioavailability [1]: 55% | Ki [27]: 4540 nM | clearance [28]: 6 mL/min/kg | Ki [30]: 2270 nM | pKi [31]: 10.4 | Vd [2]: 3.7 L/kg | half-life [35]: 6.1 h | Ki [36]: 3260 nM | clearance [3]: 29 mL/min/kg
SMILES: Cc1cc(F)ccc1[C@H]1C[C@@H](N2CCN3C(=O)CC[C@H]3C2)CCN1C(=O)N(C)[C@H](C)c1cc(C(F)(F)F)cc(C(F)(F)F)c1 [ORVEPITANT]
Activity (Meriones unguiculatus [6]): Dose-dependent effect | Occ (Meriones unguiculatus [11]): 47.8% | ED50 (Meriones unguiculatus [12]): 0.11 mg/kg | ED50 (Meriones unguiculatus [14]): 3.36 mg/kg | Occ (Meriones unguiculatus [15]): 74.6% | Activity (Callithrix jacchus [16]): 46.4% | Activity (Meriones unguiculatus [17]): Dose-dependent effect | Time (Meriones unguiculatus [18]): 33.1 s | Occ (Meriones unguiculatus [22]): 95.2% | Time (Meriones unguiculatus [24]): 27.3 s | ED50 (Meriones unguiculatus [25]): 0.09 mg/kg | Activity (Meriones unguiculatus [26]): Non-toxic | Activity (Callithrix jacchus [29]): 36.6% | Activity (Callithrix jacchus [32]): 34.9% | ED50 (Meriones unguiculatus [33]): 0.07 mg/kg | ED50 (Meriones unguiculatus [34]): 0.09 mg/kg | Activity (Callithrix jacchus [37]): Dose-dependent effect | Time (Meriones unguiculatus [38]): 22.1 s | Activity (Callithrix jacchus [39]): 11.8%

IC50 (Substance-P receptor [4]): 0.95 nM
SMILES: Cc1ccccc1-c1cc(N2CCN(C)CC2)ncc1N(C)C(=O)C(C)(C)c1cc(C(F)(F)F)cc(C(F)(F)F)c1 [NETUPITANT]

IC50 (Substance-P receptor [4]): 0.04 nM
SMILES: COc1ccc(-n2cnnn2)cc1CN[C@H]1CCCN[C@H]1c1ccccc1

Kp at 5 min [9]: 0.9 | pKb (Substance-P receptor [10]): 10.5 | bioavailability [13]: 19% | half-life [19]: 2.8 h | Ki (Substance-P receptor [5]): 0.0646 nM | Vd [23]: 2 L/kg | bioavailability [1]: 28% | clearance [28]: 11 mL/min/kg | Vd [2]: 3.4 L/kg | half-life [35]: 5.1 h | clearance [3]: 25 mL/min/kg
SMILES: Cc1cc(F)ccc1[C@H]1C[C@H](N2CCN3C(=O)CC[C@H]3C2)CCN1C(=O)N(C)[C@H](C)c1cc(C(F)(F)F)cc(C(F)(F)F)c1
